Format in all cases: functional
For experiment [1], the species on record is Homo sapiens. In words: Sensory evaluation was done for sweetness at a concentration of 634 p.p.m. against compound potency calculated on a molar basis. The essentials: (§1)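 Sweetness tasted in solutions held near pH ~7, so carboxylic acids are ionized. Potency is reported two ways: on a weight basis (Pw) and on a molar basis (Pm).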
The species entered for experiment [2] is Homo sapiens. In words: Sensory evaluation was done for sweetness at a concentration of 634 p.p.m. against sample intensity relative to 10% sucrose. The gist of the method: as §1
The species named for experiment [3] is Homo sapiens. Description: Sensory evaluation was done at a concentration of 634 p.p.m. against other properties. The gist of the method: (§2)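 Aqueous sample solutions were tasted at about pH 7, so carboxylic acids were in ionized form.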
The species named for experiment [4] is Homo sapiens. In words: Sensory evaluation was done at a concentration of 634 p.p.m. against property of bitterness. The gist of the method:
as §2

The species entered for experiment [5] is Homo sapiens. In words: Sensory evaluation was done at a concentration of 634 p.p.m. against property of sweetness. The essentials: as §2
Experiment [6] is filed under the species Homo sapiens. Description: Sensory evaluation was done for sweetness at a concentration of 634 p.p.m. against compound potency calculated on weight basis. The essentials:
as §1

For experiment [7], the species on record is Homo sapiens. In words: Sensory evaluation was done for sweetness at a concentration of 100000 p.p.m. against compound potency calculated on weight basis. The essentials:
(§3)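 Solutions were tasted at about pH 7. Sweetness potency was expressed two ways: Pw, calculated on a weight basis, and Pm, calculated on a molar basis.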

The species entered for experiment [8] is Homo sapiens. In words: Sensory evaluation was done for sweetness at a concentration of 100000 p.p.m. against compound potency calculated on a molar basis. The gist of the method: as §3
The species named for experiment [9] is Homo sapiens. In words: Sensory evaluation was done at a concentration of 100000 p.p.m. against other properties. The essentials:
as §2

For experiment [10], the species on record is Homo sapiens. In words: Sensory evaluation was done at a concentration of 100000 p.p.m. against property of bitterness. The essentials:
as §2

The species named for experiment [11] is Homo sapiens. Description: Sensory evaluation was done at a concentration of 100000 p.p.m. against property of sweetness. The essentials:
as §2

For experiment [12], the species on record is Homo sapiens. In words: Sensory evaluation was done for sweetness at a concentration of 100000 p.p.m. against sample intensity relative to 10% sucrose. The essentials: as §1
For experiment [13], the species on record is Homo sapiens. Description: Sensory evaluation was done for sweetness at a concentration of 250 p.p.m. against compound potency calculated on weight basis. The essentials: as §1
The species entered for experiment [14] is Homo sapiens. In words: Sensory evaluation was done for sweetness at a concentration of 250 p.p.m. against compound potency calculated on a molar basis. The essentials: as §1
For experiment [15], the species on record is Homo sapiens. In words: Sensory evaluation was done at a concentration of 250 p.p.m. against other properties. The essentials: as §2
The species named for experiment [16] is Homo sapiens. Description: Sensory evaluation was done at a concentration of 250 p.p.m. against property of bitterness. The gist of the method: as §2
Experiment [17] is filed under the species Homo sapiens. Description: Sensory evaluation was done for sweetness at a concentration of 250 p.p.m. against sample intensity relative to 10% sucrose. The essentials: as §1
The species entered for experiment [18] is Homo sapiens. Description: Sensory evaluation was done at a concentration of 250 p.p.m. against property of sweetness. The gist of the method:
as §2

In the case of `C=C1C[C@@]23CC[C@H]4[C@@](C)(CCC[C@@]4(C)C(=O)OCC(=O)O)[C@@H]2CC[C@]1(O[C@@H]1O[C@@H](CO)[C@@H](O)[C@H](O)[C@@H]1O[C@@H]1O[C@@H](CO)[C@@H](O)[C@H](O)[C@@H]1O)C3`, the Pm in the experiment listed under Homo sapiens [1] is on record as 310. In the experiment filed under Homo sapiens [2], this molecule had an Ip of 0.9. Besides, the values for the Sensory evaluation in the experiment listed under Homo sapiens [3], in the experiment listed under Homo sapiens [4] and in the experiment filed under Homo sapiens [5] were 1, 19 and 80, respectively. Besides, the Pw in the experiment listed under Homo sapiens [6] is on record as 140.

Consider `OC[C@H]1O[C@@](CO)(O[C@H]2O[C@H](CO)[C@@H](O)[C@H](O)[C@H]2O)[C@@H](O)[C@@H]1O` [SUCROSE], for which, in the experiment listed under Homo sapiens [7], the Pw is on record as 1. For the same molecule, the Pm in the experiment filed under Homo sapiens [8] was 1. Moreover, the Sensory evaluation is 0 in the experiment listed under Homo sapiens [9], 0 in the experiment filed under Homo sapiens [10] and 100 in the experiment listed under Homo sapiens [11]. This molecule also showed an Ip in the experiment filed under Homo sapiens [12] of 1.

As for `COc1ccc(CCC(=O)c2c(O)cc(O[C@@H]3O[C@H](CO)[C@@H](O)[C@H](O)[C@H]3O[C@@H]3O[C@@H](C)[C@H](O)[C@@H](O)[C@H]3O)cc2O)cc1O` [NEOHESPERIDIN DIHYDROCHALCONE], the Pw in the experiment listed under Homo sapiens [13] was 480. The Pm in the experiment filed under Homo sapiens [14] is 860. Further, the Sensory evaluation in the experiment filed under Homo sapiens [15] is listed as 16; in the experiment listed under Homo sapiens [16], 3; in the experiment filed under Homo sapiens [18], 81. Further, the Ip in the experiment listed under Homo sapiens [17] is recorded as 1.2.

(Values after ChEMBL document CHEMBL1123134, “Diterpenoid sweeteners. Synthesis and sensory evaluation of stevioside analogues with improved organoleptic properties” (1985).)
